In ChEMBL document CHEMBL1287651, “Synthesis and in vitro antibacterial activity of fluoroquinolone derivatives containing 3-(N'-alkoxycarbamimidoyl)-4-(alkoxyimino) pyrrolidines” (2010):
≈ marks a conversion by molar mass, not a printed value.

Experiments:
Format in all cases: functional
Staphylococcus aureus [1] = assay: Antibacterial activity against Staphylococcus aureus ATCC […] after 18 to 24 hrs by twofold serial dilution method
Procedure, shortened: (§1)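 MIC determined by the standard twofold serial dilution method on agar media, screening against Gram-positive and Gram-negative strains. Levofloxacin and gemifloxacin were run alongside as reference drugs.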

Staphylococcus aureus [2] = assay: Antibacterial activity against methicillin-resistant Staphylococcus aureus 08-1 after 18 to 24 hrs by twofold serial dilution method
Procedure, shortened: (§2)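 Standard twofold serial agar dilution method on agar media for MIC determination. Screened against representative Gram-positive and Gram-negative strains. Levofloxacin and GMFX served as control drugs.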

Staphylococcus aureus [3] = assay: Antibacterial activity against methicillin-sensitive Staphylococcus aureus 08-2 after 18 to 24 hrs by twofold serial dilution method; procedure, shortened: as §2
[4] = tested on: Staphylococcus epidermidis; assay: Antibacterial activity against methicillin-resistant Staphylococcus epidermidis 09-2 after 18 to 24 hrs by twofold serial dilution method; procedure, shortened: as §2
[5] = tested on: Staphylococcus epidermidis; assay: Antibacterial activity against methicillin-resistant Staphylococcus epidermidis 09-3 after 18 to 24 hrs by twofold serial dilution method; procedure, shortened: as §2
[6] = tested on: Staphylococcus epidermidis; assay: Antibacterial activity against methicillin-resistant Staphylococcus epidermidis 09-4 after 18 to 24 hrs by twofold serial dilution method; procedure, shortened: as §2
[7] = tested on: Staphylococcus epidermidis; assay: Antibacterial activity against methicillin-sensitive Staphylococcus epidermidis 09-3 after 18 to 24 hrs by twofold serial dilution method; procedure, shortened: as §2
[8] = tested on: Staphylococcus epidermidis; assay: Antibacterial activity against methicillin-sensitive Staphylococcus epidermidis 09-6 after 18 to 24 hrs by twofold serial dilution method; procedure, shortened: as §2
Streptococcus pneumoniae [9] = assay: Antibacterial activity against Streptococcus pneumoniae 08-2 after 18 to 24 hrs by twofold serial dilution method; procedure, shortened: as §1
Streptococcus pneumoniae [10] = assay: Antibacterial activity against Streptococcus pneumoniae 08-4 after 18 to 24 hrs by twofold serial dilution method; procedure, shortened: as §1
Enterococcus faecium [11] = assay: Antibacterial activity against Enterococcus faecium 08-2 after 18 to 24 hrs by twofold serial dilution method; procedure, shortened: as §1
Enterococcus faecium [12] = assay: Antibacterial activity against Enterococcus faecium 08-7 after 18 to 24 hrs by twofold serial dilution method; procedure, shortened: as §1
Enterococcus faecalis [13] = assay: Antibacterial activity against Enterococcus faecalis 08-10 after 18 to 24 hrs by twofold serial dilution method; procedure, shortened: as §1
Enterococcus faecalis [14] = assay: Antibacterial activity against Enterococcus faecalis 08-12 after 18 to 24 hrs by twofold serial dilution method; procedure, shortened: as §1
Escherichia coli [15] = assay: Antibacterial activity against Escherichia coli ATCC 25922 after 18 to 24 hrs by twofold serial dilution method; procedure, shortened: as §1
Escherichia coli [16] = assay: Antibacterial activity against Escherichia coli 08-21 after 18 to 24 hrs by twofold serial dilution method; procedure, shortened: as §1
Escherichia coli [17] = assay: Antibacterial activity against Escherichia coli 08-22 after 18 to 24 hrs by twofold serial dilution method; procedure, shortened: as §1
Klebsiella pneumoniae [18] = assay: Antibacterial activity against Klebsiella pneumoniae 09-21 after 18 to 24 hrs by twofold serial dilution method; procedure, shortened: as §1
Klebsiella pneumoniae [19] = assay: Antibacterial activity against Klebsiella pneumoniae 09-22 after 18 to 24 hrs by twofold serial dilution method; procedure, shortened: as §1
Klebsiella pneumoniae [20] = assay: Antibacterial activity against Klebsiella pneumoniae 09-23 after 18 to 24 hrs by twofold serial dilution method; procedure, shortened: as §1
Pseudomonas aeruginosa [21] = assay: Antibacterial activity against Pseudomonas aeruginosa ATCC 27853 after 18 to 24 hrs by twofold serial dilution method; procedure, shortened: as §1
Pseudomonas aeruginosa [22] = assay: Antibacterial activity against Pseudomonas aeruginosa 09-32 after 18 to 24 hrs by twofold serial dilution method; procedure, shortened: as §1
Pseudomonas aeruginosa [23] = assay: Antibacterial activity against Pseudomonas aeruginosa 09-33 after 18 to 24 hrs by twofold serial dilution method; procedure, shortened: as §1
Pseudomonas aeruginosa [24] = assay: Antibacterial activity against Pseudomonas aeruginosa 09-34 after 18 to 24 hrs by twofold serial dilution method; procedure, shortened: as §1
Pseudomonas aeruginosa [25] = assay: Antibacterial activity against Pseudomonas aeruginosa 09-35 after 18 to 24 hrs by twofold serial dilution method; procedure, shortened: as §1

| Structure (SMILES) | MIC (Staphylococcus aureus [1]) [µg/mL] | MIC (Staphylococcus aureus [2]) [µg/mL] | MIC (Staphylococcus aureus [3]) [µg/mL] | MIC [4] [µg/mL] | MIC [5] [µg/mL] | MIC [6] [µg/mL] | MIC [7] [µg/mL] | MIC [8] [µg/mL] | MIC (Streptococcus pneumoniae [9]) [µg/mL] | MIC (Streptococcus pneumoniae [10]) [µg/mL] | MIC (Enterococcus faecium [11]) [µg/mL] | MIC (Enterococcus faecium [12]) [µg/mL] | MIC (Enterococcus faecalis [13]) [µg/mL] | MIC (Enterococcus faecalis [14]) [µg/mL] | MIC (Escherichia coli [15]) [µg/mL] | MIC (Escherichia coli [16]) [µg/mL] | MIC (Escherichia coli [17]) [µg/mL] | MIC (Klebsiella pneumoniae [18]) [µg/mL] | MIC (Klebsiella pneumoniae [19]) [µg/mL] | MIC (Klebsiella pneumoniae [20]) [µg/mL] | also measured |
| --- | --- | --- | --- | --- | --- | --- | --- | --- | --- | --- | --- | --- | --- | --- | --- | --- | --- | --- | --- | --- | --- |
| CCO/N=C1\CN(c2c(F)cc3c(=O)c(C(=O)O)cn(C4CC4)c3c2OC)CC1/C(N)=N\O (stereo not given) | 0.25 (≈ 0.542 µM) | 0.25 (≈ 0.542 µM) | 0.25 (≈ 0.542 µM) | 0.5 (≈ 1.08 µM) | 0.25 (≈ 0.542 µM) | 0.5 (≈ 1.08 µM) | 0.25 (≈ 0.542 µM) | 0.25 (≈ 0.542 µM) | 1 (≈ 2.17 µM) | 1 (≈ 2.17 µM) | > 128 | > 128 | > 128 | > 128 | 128 (≈ 277 µM) | > 128 | > 128 | > 128 | 4 (≈ 8.67 µM) | > 128 | MIC (Pseudomonas aeruginosa [21]): 32 µg/mL (≈ 69.3 µM); MIC (Pseudomonas aeruginosa [22]): 64 µg/mL (≈ 139 µM); MIC (Pseudomonas aeruginosa [23]): > 128 µg/mL; MIC (Pseudomonas aeruginosa [24]): > 128 µg/mL; MIC (Pseudomonas aeruginosa [25]): 64 µg/mL (≈ 139 µM) |
| CO/N=C1\CN(c2c(F)cc3c(=O)c(C(=O)O)cn(C4CC4)c3c2OC)CC1/C(N)=N\OC (stereo not given) | 0.125 (≈ 0.271 µM) | 0.25 (≈ 0.542 µM) | 0.125 (≈ 0.271 µM) | 0.25 (≈ 0.542 µM) | 0.25 (≈ 0.542 µM) | 0.25 (≈ 0.542 µM) | 0.125 (≈ 0.271 µM) | 0.25 (≈ 0.542 µM) | 8 (≈ 17.3 µM) | 0.25 (≈ 0.542 µM) | > 128 | > 128 | > 128 | > 128 | 128 (≈ 277 µM) | > 128 | > 128 | > 128 | 2 (≈ 4.33 µM) | > 128 | MIC (Pseudomonas aeruginosa [21]): 64 µg/mL (≈ 139 µM); MIC (Pseudomonas aeruginosa [22]): 128 µg/mL (≈ 277 µM); MIC (Pseudomonas aeruginosa [23]): > 128 µg/mL; MIC (Pseudomonas aeruginosa [24]): > 128 µg/mL; MIC (Pseudomonas aeruginosa [25]): 128 µg/mL (≈ 277 µM) |
| CCO/N=C1\CN(c2c(F)cc3c(=O)c(C(=O)O)cn(C4CC4)c3c2OC)CC1/C(N)=N\OC (stereo not given) | 0.5 (≈ 1.05 µM) | 0.25 (≈ 0.526 µM) | 0.25 (≈ 0.526 µM) | 0.5 (≈ 1.05 µM) | 0.125 (≈ 0.263 µM) | 0.125 (≈ 0.263 µM) | 0.25 (≈ 0.526 µM) | 0.25 (≈ 0.526 µM) | 4 (≈ 8.41 µM) | 4 (≈ 8.41 µM) | > 128 | > 128 | 0.25 (≈ 0.526 µM) | 0.5 (≈ 1.05 µM) | > 128 | > 128 | > 128 | > 128 | 4 (≈ 8.41 µM) | > 128 | MIC (Pseudomonas aeruginosa [21]): > 128 µg/mL; MIC (Pseudomonas aeruginosa [22]): > 128 µg/mL; MIC (Pseudomonas aeruginosa [23]): > 128 µg/mL; MIC (Pseudomonas aeruginosa [24]): > 128 µg/mL; MIC (Pseudomonas aeruginosa [25]): > 128 µg/mL |
| CCO/N=C(/N)C1CN(c2c(F)cc3c(=O)c(C(=O)O)cn(C4CC4)c3c2OC)C/C1=N\OC (stereo not given) | 0.25 (≈ 0.526 µM) | 0.25 (≈ 0.526 µM) | 0.25 (≈ 0.526 µM) | 0.5 (≈ 1.05 µM) | 0.125 (≈ 0.263 µM) | 0.125 (≈ 0.263 µM) | 0.25 (≈ 0.526 µM) | 0.25 (≈ 0.526 µM) | 32 (≈ 67.3 µM) | 2 (≈ 4.21 µM) | > 128 | > 128 | > 128 | 128 (≈ 269 µM) | 128 (≈ 269 µM) | > 128 | > 128 | > 128 | 8 (≈ 16.8 µM) | > 128 | MIC (Pseudomonas aeruginosa [21]): 128 µg/mL (≈ 269 µM); MIC (Pseudomonas aeruginosa [22]): > 128 µg/mL; MIC (Pseudomonas aeruginosa [23]): > 128 µg/mL; MIC (Pseudomonas aeruginosa [24]): > 128 µg/mL; MIC (Pseudomonas aeruginosa [25]): > 128 µg/mL |
| CCO/N=C1\CN(c2c(F)cc3c(=O)c(C(=O)O)cn(C4CC4)c3c2OC)CC1/C(N)=N\OCC (stereo not given) | 0.5 (≈ 1.02 µM) | 64 (≈ 131 µM) | 64 (≈ 131 µM) | 0.5 (≈ 1.02 µM) | 1 (≈ 2.04 µM) | 1 (≈ 2.04 µM) | 0.5 (≈ 1.02 µM) | 0.5 (≈ 1.02 µM) | 64 (≈ 131 µM) | 1 (≈ 2.04 µM) | 64 (≈ 131 µM) | 64 (≈ 131 µM) | 64 (≈ 131 µM) | 64 (≈ 131 µM) | 16 (≈ 32.7 µM) | 64 (≈ 131 µM) | 64 (≈ 131 µM) | 64 (≈ 131 µM) | 32 (≈ 65.4 µM) | 64 (≈ 131 µM) | MIC (Pseudomonas aeruginosa [21]): 16 µg/mL (≈ 32.7 µM); MIC (Pseudomonas aeruginosa [22]): 64 µg/mL (≈ 131 µM); MIC (Pseudomonas aeruginosa [23]): 64 µg/mL (≈ 131 µM); MIC (Pseudomonas aeruginosa [24]): 64 µg/mL (≈ 131 µM); MIC (Pseudomonas aeruginosa [25]): 64 µg/mL (≈ 131 µM) |
| CO/N=C1\CN(c2c(F)cc3c(=O)c(C(=O)O)cn(C4CC4)c3c2OC(F)F)CC1/C(N)=N\O (stereo not given) | 0.125 (≈ 0.259 µM) | 0.125 (≈ 0.259 µM) | 0.25 (≈ 0.517 µM) | 4 (≈ 8.27 µM) | 0.25 (≈ 0.517 µM) | 0.5 (≈ 1.03 µM) | 0.25 (≈ 0.517 µM) | 0.25 (≈ 0.517 µM) | 4 (≈ 8.27 µM) | 4 (≈ 8.27 µM) | > 128 | > 128 | > 128 | > 128 | 128 (≈ 265 µM) | > 128 | > 128 | > 128 | 64 (≈ 132 µM) | > 128 | MIC (Pseudomonas aeruginosa [21]): 128 µg/mL (≈ 265 µM); MIC (Pseudomonas aeruginosa [22]): > 128 µg/mL; MIC (Pseudomonas aeruginosa [23]): > 128 µg/mL; MIC (Pseudomonas aeruginosa [24]): > 128 µg/mL; MIC (Pseudomonas aeruginosa [25]): > 128 µg/mL |
